From ChEMBL document CHEMBL5724801, “EUbOPEN Chemogenomics Library - Multiplex” (2024)
Where “and” joins values, the source holds several entries; their conditions need not be identical. Identical values can stand only once.

Tested on: Fibroblast
Assay: Multiplex assay against human fibroblast
Format: toxicity, cell-based
Conditions: 12 h, 1 µM, compound concentration 1 uM
Procedure, shortened: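 Live cells carried four stains from seeding: Hoechst33342, BioTracker Green Microtubule Cytoskeleton Dye, MitoTracker Red and Annexin V Alexa Fluor 680. They were imaged on a CQ1 microscope at 37°C and 5% CO2 after compound addition. Using CellPathfinder machine-learning gating, cells were split into Hoechst high-intensity objects or normal cells, normal cells into healthy, pyknosed or fragmented nuclei, and pyknosed cells into mitotic or apoptotic; tubulin, mitochondrial-mass and membrane-permeability phenotypes are per cents of healthy-nucleus cells.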

Structure (SMILES) | Population Apoptotic (%) | Population Fragmented Nuclei (%) | Population Healthy Nuclei (%) | Population Hoechst High Intensity Objects (%) | Population Membrane Permeable-Phenotype (%) | Population Mitochondria Different-Phenotype (%) | Population Mitotic Cells (%) | Population Normal (%) | Population Pyknosed Nuclei (%) | Population Tubulin-Different-Phenotype (%)
C[C@H]1[C@H]2CC[C@H]3[C@@H]4CC=C5C[C@@H](N(C)C)CC[C@]5(C)[C@H]4CC[C@]23CN1C [CONESSINE] | 45% and 29% | 15% and 33% | 73% and 41% | 1% and 2% | 0% and 7% | 8% and 2% | 55% and 70% | 98% and 97% | 11% and 24% | 19% and 46%
CCCC(CCC)C(=O)O [VALPROIC ACID] | 42% and 57% | 13% and 20% | 65% and 47% | 3% and 8% | 2% and 10% | – | 57% and 42% | 96% and 91% | 21% and 31% | 27% and 49%

Same assay, conditions: 12 h, 1 µM, compound concentration 1 uM

Structure (SMILES) | Total Cell Count
C[C@H]1[C@H]2CC[C@H]3[C@@H]4CC=C5C[C@@H](N(C)C)CC[C@]5(C)[C@H]4CC[C@]23CN1C [CONESSINE] | 174 and 101

Same assay, conditions: 12 h, 10 µM, compound concentration 10 uM

Structure (SMILES) | Population Apoptotic (%) | Population Fragmented Nuclei (%) | Population Healthy Nuclei (%) | Population Hoechst High Intensity Objects (%) | Population Membrane Permeable-Phenotype (%) | Population Mitochondria Different-Phenotype (%) | Population Mitotic Cells (%) | Population Normal (%) | Population Pyknosed Nuclei (%) | Population Tubulin-Different-Phenotype (%)
C[C@H]1[C@H]2CC[C@H]3[C@@H]4CC=C5C[C@@H](N(C)C)CC[C@]5(C)[C@H]4CC[C@]23CN1C [CONESSINE] | 37% and 43% | 26% | 60% and 45% | 3% | 5% and 8% | 10% and 4% | 62% and 56% | 96% | 13% and 28% | 32% and 58%
CCCC(CCC)C(=O)O [VALPROIC ACID] | 30% and 43% | 29% and 16% | 60% and 53% | 4% and 2% | 1% and 4% | 3% and 8% | 70% and 56% | 95% and 97% | – | 16% and 41%

Same assay, conditions: 12 h, 10 µM, compound concentration 10 uM

Structure (SMILES) | Total Cell Count
C[C@H]1[C@H]2CC[C@H]3[C@@H]4CC=C5C[C@@H](N(C)C)CC[C@]5(C)[C@H]4CC[C@]23CN1C [CONESSINE] | 189 and 110

Same assay, conditions: 24 h, 1 µM, compound concentration 1 uM

Structure (SMILES) | Population Apoptotic (%) | Population Fragmented Nuclei (%) | Population Healthy Nuclei (%) | Population Hoechst High Intensity Objects (%) | Population Mitochondria Different-Phenotype (%) | Population Mitotic Cells (%) | Population Normal (%) | Population Pyknosed Nuclei (%) | Population Tubulin-Different-Phenotype (%) | Total Cell Count
C[C@H]1[C@H]2CC[C@H]3[C@@H]4CC=C5C[C@@H](N(C)C)CC[C@]5(C)[C@H]4CC[C@]23CN1C [CONESSINE] | 43% and 40% | 13% and 27% | 73% and 48% | 2% and 4% | 4% and 6% | 56% and 59% | 97% and 95% | 13% and 24% | 22% and 61% | 175 and 95
CCCC(CCC)C(=O)O [VALPROIC ACID] | 42% and 48% | 11% and 22% | 69% and 53% | 5% and 7% | 2% and 7% | 57% and 51% | 95% and 92% | 19% and 24% | 22% and 54% | –

Same assay, conditions: 24 h, 1 µM, compound concentration 1 uM

Structure (SMILES) | Population Membrane Permeable-Phenotype (%)
CCCC(CCC)C(=O)O [VALPROIC ACID] | 1% and 3%

Same assay, conditions: 24 h, 10 µM, compound concentration 10 uM

Structure (SMILES) | Population Apoptotic (%) | Population Fragmented Nuclei (%) | Population Healthy Nuclei (%) | Population Hoechst High Intensity Objects (%) | Population Membrane Permeable-Phenotype (%) | Population Mitochondria Different-Phenotype (%) | Population Mitotic Cells (%) | Population Normal (%) | Population Tubulin-Different-Phenotype (%) | Total Cell Count
C[C@H]1[C@H]2CC[C@H]3[C@@H]4CC=C5C[C@@H](N(C)C)CC[C@]5(C)[C@H]4CC[C@]23CN1C [CONESSINE] | 64% and 36% | 28% | 61% and 39% | 3% and 2% | 1% and 7% | 7% | 35% and 63% | 96% and 97% | 27% and 60% | 190 and 106
CCCC(CCC)C(=O)O [VALPROIC ACID] | 50% and 38% | 27% and 30% | 66% and 46% | 6% and 3% | 0% and 5% | 1% and 4% | 50% and 61% | 93% and 96% | 21% and 41% | –

Same assay, conditions: 48 h, 1 µM, compound concentration 1 uM

Structure (SMILES) | Population Apoptotic (%) | Population Fragmented Nuclei (%) | Population Healthy Nuclei (%) | Population Hoechst High Intensity Objects (%) | Population Membrane Permeable-Phenotype (%) | Population Mitochondria Different-Phenotype (%) | Population Mitotic Cells (%) | Population Normal (%) | Population Pyknosed Nuclei (%) | Population Tubulin-Different-Phenotype (%)
C[C@H]1[C@H]2CC[C@H]3[C@@H]4CC=C5C[C@@H](N(C)C)CC[C@]5(C)[C@H]4CC[C@]23CN1C [CONESSINE] | 50% and 47% | 17% and 37% | 73% and 45% | 5% and 0% | 0% and 17% | 3% and 8% | 50% and 52% | 94% and 99% | 9% and 16% | 27% and 63%
CCCC(CCC)C(=O)O [VALPROIC ACID] | 55% and 48% | 18% and 36% | 66% and 44% | 7% | 0% and 4% | 1% and 7% | 44% and 51% | 92% | 14% and 19% | 19% and 55%

Same assay, conditions: 48 h, 1 µM, compound concentration 1 uM

Structure (SMILES) | Total Cell Count
C[C@H]1[C@H]2CC[C@H]3[C@@H]4CC=C5C[C@@H](N(C)C)CC[C@]5(C)[C@H]4CC[C@]23CN1C [CONESSINE] | 178 and 104

Same assay, conditions: 48 h, 10 µM, compound concentration 10 uM

Structure (SMILES) | Population Apoptotic (%) | Population Fragmented Nuclei (%) | Population Healthy Nuclei (%) | Population Hoechst High Intensity Objects (%) | Population Membrane Permeable-Phenotype (%) | Population Mitochondria Different-Phenotype (%) | Population Mitotic Cells (%) | Population Normal (%) | Population Pyknosed Nuclei (%) | Population Tubulin-Different-Phenotype (%)
C[C@H]1[C@H]2CC[C@H]3[C@@H]4CC=C5C[C@@H](N(C)C)CC[C@]5(C)[C@H]4CC[C@]23CN1C [CONESSINE] | 66% and 27% | 26% and 29% | 62% and 48% | 6% and 2% | 0% and 8% | 4% and 6% | 33% and 72% | 93% and 97% | 10% and 22% | 25% and 62%
CCCC(CCC)C(=O)O [VALPROIC ACID] | 60% | 30% and 33% | 60% and 51% | 1% and 5% | 0% and 6% | 1% and 5% | 40% and 39% | 98% and 94% | 8% and 15% | 18% and 46%

Same assay, conditions: 48 h, 10 µM, compound concentration 10 uM

Structure (SMILES) | Total Cell Count
C[C@H]1[C@H]2CC[C@H]3[C@@H]4CC=C5C[C@@H](N(C)C)CC[C@]5(C)[C@H]4CC[C@]23CN1C [CONESSINE] | 190 and 102
